The values that follow come from PubChem BioAssay AID504360 (Broad Institute, 2011).

Structures are written as SMILES. Activity calls are given as the source filed them.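 The calls were made as follows: active = fitted curve rises past 10% of the positive control signal at or below the top valid tested dose; inconclusive = flat fit between 30 and 70%, or an unreliable fit; inactive = the rest, including signal that falls instead.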

For assay [1], the system named is MEF A1-2A-tBid cells, caspase-3/7 luminescence, 3 h. The assay is described as follows: caspase-3/7 activation in A1-2A-tBid MEFs, dose response, orthogonal assay for A1 inhibitor project, cell-based, MEF A1-2A-tBid, luminescence, dry powder, set 3 (AID 504360). The method, boiled down: (§1)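 Compound dosing: 100 nL pinned compound / Assay system: mouse embryonic fibroblasts co-expressing A1 and tBid (A1-2A-tBid), primed / Buffer or medium: RPMI-1640, 10% FBS / Timing: 3 h compound at 37 °C, 1 h reagent at room temperature / Measured by: luminescence from Caspase-Glo 3/7 DEVD-luciferin substrate, 1:1 in 50 mM HEPES / Read-out: Caspase-3/7 activity derived from luminescence signal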

Assay in assay [2]: as above
As to conditions: MEF A1-2A-tBid cells, caspase-3/7 luminescence, 3 h; at 35 µM (top of the series). The method, boiled down: as §1

As to `Cn1c(=O)c([N+](=O)[O-])c(Cl)c2ccccc21`, the AC10 in assay [1] was 1880 nM.
Turning to `COc1ccc(N2CCN(c3nc(NCCc4ccc(OC)c(OC)c4)nc(N4CCOCC4)n3)CC2)cc1`, in assay [2], the caspase activation was -0.079% (inactive).
Turning to `O=c1[nH]c2ccccc2c(Cl)c1[N+](=O)[O-]`, the AC10 in assay [1] was 2540 nM.
In the case of `CCn1c(=O)c([N+](=O)[O-])c(Sc2ccc(C)cc2)c2ccccc21`, the caspase activation in assay [2] is 1.72% (inactive).
The same measure, in the same setting: in the case of `O=C(COc1ccc(Cl)cc1Cl)NNc1nc(N2CCOCC2)nc(N2CCOCC2)n1` it was -1.25% (inactive); in that of `COc1ccc(CCNc2nc(N3CCCC3)nc(N3CCCC3)n2)cc1OC`, 3.4% (inactive); in that of `COc1ccc(CCNc2nc(N3CCOCC3)nc(N3CCOCC3)n2)cc1OC`, 1.3% (inactive).
Take `Cc1ccc(Sc2c([N+](=O)[O-])c(=O)n(Cc3ccccc3)c3ccccc23)cc1`: the caspase activation in assay [2] is 3.46% (inactive).
Regarding `Cc1ccc(S(=O)(=O)c2c([N+](=O)[O-])c(=O)n(C)c3ccccc23)cc1`, the AC10 in assay [1] was 3190 nM.
Same read-out and setting: in the case of `Cn1c(=O)c([N+](=O)[O-])c(S(C)(=O)=O)c2ccccc21` it was 3280 nM; in that of `COCCn1c(=O)c([N+](=O)[O-])c(Cl)c2ccccc21`, 1470 nM.
In the case of `CCn1c(=O)c([N+](=O)[O-])c(Cl)c2ccccc21`, the AC10 in assay [1] was 1950 nM.
Regarding `Cc1ccc(Sc2c(Sc3ccc(C)cc3)c3ccccc3n(Cc3ccccc3)c2=O)cc1`, in assay [2], the caspase activation was 1.55% (inactive).
As to `Cn1c(=O)c([N+](=O)[O-])c(Sc2ccccn2)c2ccccc21`, the AC10 in assay [1] was 2950 nM.
With `COc1nc2ccccc2c(Cl)c1[N+](=O)[O-]`, the caspase activation in assay [2] is 1.9% (inactive).
Take `CC1(C)CCC(c2ccc(Cl)cc2)=C(CN2CCN(c3ccc(C(=O)NS(=O)(=O)c4ccc(N[C@H](CCN5CCOCC5)CSc5ccccc5)c(S(=O)(=O)C(F)(F)F)c4)cc3)CC2)C1`: the AC10 in assay [1] was 579 nM.
In the case of `Cc1ccc(Sc2c([N+](=O)[O-])c(=O)n(C)c3ccccc23)cc1`, the caspase activation in assay [2] is 10.3% (inactive).
Consider `COCCn1c(=O)c([N+](=O)[O-])c(Sc2ccc(C)cc2)c2ccccc21`, for which, in assay [1], the AC10 was 16700 nM.
As to `O=c1[nH]c2ccccc2c(O)c1[N+](=O)[O-]`, the caspase activation in assay [2] was 2.36% (inactive).
As for `COc1nc2ccccc2c(Sc2ccc(C)cc2)c1[N+](=O)[O-]`, the caspase activation in assay [2] is 1.61% (inactive).
Same read-out and setting: the result for `COCCn1c(=O)c(Sc2ccc(C)cc2)c(Sc2ccc(C)cc2)c2ccccc21` reads 1.26% (inactive).
As for `O=c1c([N+](=O)[O-])c(Cl)c2ccccc2n1Cc1ccccc1`, in assay [1], the AC10 is 12400 nM.
As for `COc1c([N+](=O)[O-])c(=O)n(C)c2ccccc12`, the caspase activation in assay [2] is 1.76% (inactive).
In the case of `C/C(=N\Nc1nc(N2CCCCC2)nc(N2CCCCC2)n1)c1ccc(F)cc1`, the caspase activation in assay [2] is -0.355% (inactive).
Same read-out and setting: in the case of `Cn1c(=O)c(Sc2ccccn2)c(Sc2ccccn2)c2ccccc21` it was 3.1% (inactive).
With `Cc1ccc(Sc2c(Sc3ccc(C)cc3)c3ccccc3n(C)c2=O)cc1`, in assay [2], the caspase activation was 0.911% (inactive).
`CCn1c(=O)c(Sc2ccc(C)cc2)c(Sc2ccc(C)cc2)c2ccccc21`: the caspase activation in assay [2] was 5.31% (inactive).
